LAP4 TOR yeast: yeast TOR pathway LAP4-GFP modulation. S. cerevisiae LAP4-GFP multiplex, flow cytometry GFP, 3 h; median GFP as percent of DMSO wells. GFP response vs DMSO, % at 10 µM. 320,000 tested, 0.34% active. AID 2023;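 active = GFP response vs DMSO above a set limit, about the screen mean plus 3 SD, cut at about 150% in these data; inconclusive = under 70 cell events counted for the yeast strain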
MEP2 TOR yeast: modulators of TOR pathway MEP2-GFP in S. cerevisiae; 330,000 tested, 0.51% active; GFP response vs DMSO, % at 10 µM; S. cerevisiae MEP2-GFP strain, flow cytometry GFP, 3 h; 100% = DMSO control level;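 active = GFP response versus DMSO above a set limit, roughly screen mean plus 3 SD, cut at about 180% in these data; inconclusive = fewer than 70 cells counted for a yeast strain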;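 also: median GFP fluorescence of the barcode-gated MEP2-GFP cells per well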
RPL19A-GFP yeast: yeast TOR pathway RPL19A-GFP modulation; S. cerevisiae RPL19A-GFP strain, flow cytometry, 3 h; stronger effect = lower value; AID 2025; 330,000 tested, 0.3% active; percent response vs DMSO, % at 10 µM;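 active = percent response vs DMSO below 50%; inconclusive = fewer than 70 events counted for the yeast strain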;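 also: median channel GFP fluorescence of the barcoded RPL19A-GFP strain; ratio of sample median GFP to plate DMSO average so 100% = DMSO; lower means less RPL19A-GFP as with rapamycin TOR inhibition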
AGP1 TOR yeast: modulators of TOR pathway AGP1-GFP in S. cerevisiae; S. cerevisiae AGP1-GFP multiplex flow cytometry, 3 h; GFP as percent of DMSO wells; GFP response vs DMSO, % at 10 µM; 320,000 tested, 0.02% active; AID 2066;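 active = GFP response relative to DMSO above a set limit, near screen average plus 3 SD, cut at about 150% in these data; inconclusive = fewer than 70 cells counted for the yeast strain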;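 also: median GFP channel fluorescence of the gated AGP1 strain per well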
T cell HTS: T cell immune modulation candidate | 330,000 tested, 0.068% active | response (vesicle binding), % at 7 µM | 2C CD8+ T cell-vesicle binding, flow cytometry; stronger effect = lower value;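 active = response, share of CD8 T cells binding vesicles, and their 90th percentile fluorescence all below set limits, cut at about 80% in these data, passing the limit was not always enough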;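 also: values below 100% mean blocked vesicle binding to the CD8+ T cells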
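Read-out – percent CD8+ FL2 mean versus row control · System – murine 2C transgenic CD8+ T lymphocytes · Times – 1.5 h cell–vesicle binding at 37 °C, then 20 min icy labelling · Control set – naked vesicles low, QL9 vesicles with vehicle high · Detection – cytometric PE anti-B7-1 and Alexa647 anti-CD8 signals after 1% paraformaldehyde fixation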
CIT2 TOR yeast: yeast TOR pathway CIT2-GFP modulation. S. cerevisiae CIT2-GFP strain, flow cytometry, 3 h; 100 means same as DMSO wells. GFP response vs DMSO, % at 10 µM. 320,000 tested, 0.065% active. AID 2029;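 active = GFP response relative to DMSO above a set limit, near the screen mean plus 3 SD, cut at about 150% in these data; inconclusive = Fewer than 70 cells measured for a yeast strain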;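 also: ratio of well median GFP fluorescence to mean of DMSO wells on the plate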
Starred values were filed as active, the others as inactive; i = inactive; ? = inconclusive; . = not tested or not shown; [ ] = dose if it differs, or a comment. The list is not random: actives were taken first. Their share in the collection is about 0.96%.

SMILES | LAP4 TOR yeast | MEP2 TOR yeast | RPL19A-GFP yeast | AGP1 TOR yeast | T cell HTS | CIT2 TOR yeast
COC(=O)c1ccc(/C=C2/SC(=S)N(CCC(=O)NCCCN3CCOCC3)C2=O)cc1 | 89 | 566*[may fluoresce violet] | 58 | ? | 223 | ?
Cc1noc(C)c1CSCC(=O)Nc1cc(C(F)(F)F)ccc1N1CCOCC1 | 106 | 99 | 105 | 106 | 588 | 107
Cc1cccn2c(=O)c3cc(C(=O)NCCC4=CCCCC4)n(C)c3nc12 | 83 | 124 | 30*[may fluoresce violet] | ? | 293 | ?
CC(=O)Nc1ccc(S(=O)(=O)N(C)CC(=O)OCC(=O)NCc2ccco2)cc1 | 95 | 90 | 88 | 99 | 245 | 83
c1ccc(CSC2=NNC(c3ccccn3)S2)cc1 (configuration not stated) | 122 | 87 | 91 | 94 | 68* | 84
Oc1ccccc1N=N/C(=N/Nc1ccccc1O)c1ccccc1 | 130 | 100 | 100 | 91 | 968 | 99
O=C(Nc1ccccc1N1CCOCC1)c1ccc([N+](=O)[O-])o1 | 40 | 68 | 45* | 22 | i | 52
NC(=O)c1ccccc1NC(=O)c1ccc2c(c1)OCO2 | 94 | 99 | 98 | 96 | 277 | 91
O=[N+]([O-])c1ccc(O)c(/C=N/n2cnc3ccccc32)c1 | 95 | 184*[may fluoresce violet] | 51 | ? | 217 | ?
CC1CCCN(S(=O)(=O)c2cccc(-c3cn4cccnc4n3)c2)C1 (configuration not stated) | 84 | 177*[may fluoresce violet] | 61 | . | 292 | ?
CCCN(C(=O)Cc1csc(-c2ccccc2)n1)C1CCS(=O)(=O)C1 (configuration not stated) | 104 | 105 | 107 | 109 | 584 | 104
CCCOc1ccc(/C=c2\sc3ncnn3c2=O)cc1 | 105 | 86 | 92 | 90 | 336 | 91
COc1ccc(Nc2nc(-c3sc(N)nc3C)cs2)cc1 | ? | 213*[may fluoresce violet] | 40*[may fluoresce violet] | ? | 488 | ?
O=C(NCCN1CCOCC1)c1ccc(CS(=O)(=O)Cc2ccccc2F)o1 | 100 | 192* | 94 | 80 | 624 | 97
CCOC(=O)C1=C(N)OC2=C(C(=O)CCC2)C1c1cccnc1 (configuration not stated) | 81 | 295*[may fluoresce violet] | . | ? | 533 | ?
Cc1ccccc1Oc1nc2c(C)cccn2c(=O)c1/C=C(\C#N)C(=O)NC1CCS(=O)(=O)C1 (configuration not stated) | 130 | 99 | 98 | 107 | 236 | 104
CCn1c(=O)c(C(=O)Nn2c(C)nc3ccccc3c2=O)c(O)c2ccccc21 | 96 | 101 | 52 | 75 | 260 | 122
COc1ccc(/C=C2\C(=O)ON=C2c2ccccc2)cc1OC | 100 | 112 | 105 | 104 | 214 | 105
CN(CCCNC(=O)c1cc2c(=O)[nH]c3ccccc3c2n1C)Cc1ccccc1 | 129 | 91 | 31*[may fluoresce violet] | ? | 343 | ?
COc1ccc(NC(=S)NCCN2CCOCC2)cc1 | 116 | 419*[may fluoresce violet] | 19*[may fluoresce violet] | ? | 339 | ?
CC1(OC(=O)C2CCCC2)C(=O)C=C2C=C(c3ccsc3)OC=C2C1=O (configuration not stated) | 99 | 174 | 82 | 9 | 611 | ?
CCCC(=O)NC(C)c1nc(-c2ccc(C)cc2)no1 (configuration not stated) | 111 | 88 | 101 | 89 | 303 | 95
CC(C)(CNC(=O)c1cc2c(s1)CCCC2)N1CCOCC1 | 103 | 101 | 96 | 99 | 68* | 93
Nc1nc(Nc2cccc(Cl)c2)nc(NCCO)c1[N+](=O)[O-] | 108 | 102 | 96 | 108 | i | 99
O=C(CSc1ccc(Cl)cc1)Nc1cccc(-c2nc3ccccc3[nH]2)c1 | 113 | 188* | 101 | 98 | 207 | 104
SMILES | LAP4 TOR yeast | MEP2 TOR yeast | RPL19A-GFP yeast | AGP1 TOR yeast | T cell HTS | CIT2 TOR yeast
CC(C)C(=O)Nc1nc(-c2ccc3c(c2)CCN3C(=O)C2CC2)cs1 | ? | ? | 22*[may fluoresce violet] | ? | 225 | ?
CC(=O)Oc1ccccc1/C=C/c1nc2ccccc2c(=O)o1 | 101 | 104 | 99 | 88 | 410 | 94
O=C(NCc1ccccc1)N1CCC(Cc2ccccc2)CC1 | 86 | 96 | 95 | 90 | 302 | 92
COc1ccc(/C=N/NC(=O)C2(C)NC(C)(C)Cc3ccccc32)cc1 (configuration not stated) | 158* | 239* | 80 | 160* | 179 | 148
COc1ccc(OC)c(S(=O)(=O)Nc2ccc(F)cc2)c1 | 82 | 92 | 111 | 85 | 347 | 81
O=C(OCn1nnc2ccccc2c1=O)C1=COCCO1 | 95 | 312*[may fluoresce violet] | 64 | 23 | 402 | ?
C=CCOc1ccc(/C(O)=C2/C(=O)C(=O)N(CCCN3CCOCC3)C2c2ccc(OC)cc2)cc1 (configuration not stated) | 99 | 100 | 97 | 100 | 389 | 99
O=C(N[C@@H](Cc1ccccc1)C(=O)N[C@@H](Cc1ccccc1)C(=O)O)OCc1ccccc1 | 99 | 106 | 105 | 107 | 205 | 101
CC12CC3CC(C)(C1)CC(C(=O)NCc1ccncc1)(C3)C2 | 90 | 108 | 102 | 96 | 205 | 102
Cc1ccc2nc(N3C(=O)C(O)=C(C(=O)c4cc5ccccc5o4)C3c3cccs3)sc2c1 (configuration not stated) | 104 | 192* | 75 | 25 | 238 | 93
Cc1ccc2c(c1)/C(=C/c1ccc(F)cc1)C(=O)N2 | 153* | 133 | 77 | 85 | 102 | 52
Cc1ccc(S(=O)(=O)Nc2ccc(C(=O)N3CCOCC3)cc2)cc1 | 91 | 192*[may fluoresce violet] | 64 | 26 | 239 | ?
COC(=O)c1c(NC(=O)COC(=O)c2ccc(Cl)nc2)sc(C)c1C | 103 | 103 | 98 | 105 | 49* | 95
N#CCOc1ccccc1/C=C/c1nc2ccccc2c(=O)[nH]1 | 61 | 243*[may fluoresce violet] | 24*[may fluoresce violet] | ? | 240 | ?
COc1ccc(CN2C(=O)c3cccnc3C2=O)cc1S(=O)(=O)N1CCOc2ccc(Cl)cc21 | 102 | 111 | 98 | 99 | 496 | 91
CN(C)/C=C1/Sc2ccccc2C1=O | 103 | 95 | 102 | 101 | 198 | 98
Cc1ccc2c(c1)N(CCCC(=O)NCC1COc3ccccc3O1)C(=O)CO2 (configuration not stated) | 108 | 99 | 96 | 96 | 202 | 90

Source: PubChem BioAssay
